Data taken from ChEMBL document CHEMBL1138317, “Antibacterial oxazolidinones possessing a novel C-5 side chain. (5R)-trans-3-[3-Fluoro-4- (1-oxotetrahydrothiopyran-4-yl)phenyl]-2- oxooxazolidine-5-carboxylic acid amide (PF-00422602), a new lead compound” (J Med Chem, 2007).
Converted amounts (≈) assume the structure as drawn.

How the values were obtained:
[1] = Cmax in Sprague-Dawley rat at 20 mg/kg, po; type: ADME, organism-based; design: dose 20 mg/kg, route oral; conditions: in vivo
[2] = Half life in Sprague-Dawley rat at 20 mg/kg, po; type: ADME, organism-based; design: dose 20 mg/kg, route oral; conditions: in vivo
Streptococcus pneumoniae = assay: Antibacterial activity against levofloxacin-penicillin-resistant Streptococcus pneumoniae SV1 SP3 by microbroth technology; type: functional
Method in brief: (§1)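 Drug-resistant panel strains (levofloxacin/oxacillin-resistant S. aureus, levofloxacin/penicillin-resistant S. pneumoniae, vancomycin-resistant E. faecalis and E. faecium). Broth microdilution MIC in µg/mL; value reported as MIC90 across the strains of each resistant group.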

Staphylococcus aureus [3] = assay: Antibacterial activity against Staphylococcus aureus UC76 in po dosed CD1 mouse systemic infection model assessed as mortality after 7 days; type: functional
Staphylococcus aureus [4] = assay: Antibacterial activity against levofloxacin-oxacillin-resistant Staphylococcus aureus UC76 SA1 by micro-broth technology; type: functional; method in brief: as §1
Escherichia coli = assay: Inhibition of protein synthesis in Escherichia coli by cell-free transcription-translation assay; type: functional
Method in brief: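 E. coli cell-free coupled transcription/translation run in microtiter format with a luciferase reporter; luminescence was the read-out for protein synthesis.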

Enterococcus faecalis = assay: Antibacterial activity against vancomycin-resistant Enterococcus faecalis MGH2 EF1 by microbroth technology; type: functional; method in brief: as §1
Moraxella catarrhalis = assay: Antibacterial activity against Moraxella catarrhalis by microbroth technology; type: functional
Method in brief: (§2)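 MIC determined by broth microdilution, reported in µg/mL.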

Enterococcus faecium = assay: Antibacterial activity against vancomycin-resistant Enterococcus faecium by micro-broth technology; type: functional; method in brief: as §1
[5] = AUC in Sprague-Dawley rat at 20 mg/kg, po; type: ADME, organism-based, Plasma; design: dose 20 mg/kg, route oral; conditions: Sprague-Dawley, plasma
[6] = Clearance in Sprague-Dawley rat at 10 mg/kg, iv; type: ADME, organism-based; design: dose 10 mg/kg, route intravenous; conditions: in vivo
[7] = Bioavailability in Sprague-Dawley rat at 20 mg/kg, po; type: ADME, organism-based; conditions: Sprague-Dawley, in vivo
[8] = molecular target: T1, Amine oxidase [flavin-containing] A (Homo sapiens, UniProt P21397); assay: Inhibition of human recombinant MAOA
T1 sequence (P21397 whole entry): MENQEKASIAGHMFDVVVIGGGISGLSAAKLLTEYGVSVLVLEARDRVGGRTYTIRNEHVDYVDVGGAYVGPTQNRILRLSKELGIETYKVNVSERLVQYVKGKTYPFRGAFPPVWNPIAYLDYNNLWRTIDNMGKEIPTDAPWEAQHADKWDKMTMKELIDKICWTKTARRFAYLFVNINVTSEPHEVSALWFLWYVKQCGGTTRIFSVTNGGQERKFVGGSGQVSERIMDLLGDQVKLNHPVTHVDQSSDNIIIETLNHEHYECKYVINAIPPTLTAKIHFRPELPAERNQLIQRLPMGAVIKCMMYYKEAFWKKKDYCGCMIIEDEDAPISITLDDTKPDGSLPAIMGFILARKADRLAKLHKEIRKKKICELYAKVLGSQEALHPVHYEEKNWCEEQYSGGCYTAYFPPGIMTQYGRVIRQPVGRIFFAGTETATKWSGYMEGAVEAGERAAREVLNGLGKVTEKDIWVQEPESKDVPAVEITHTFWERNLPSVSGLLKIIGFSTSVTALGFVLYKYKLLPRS

Haemophilus influenzae = assay: Antibacterial activity against Haemophilus influenzae by micro-broth technology; type: functional; method in brief: as §2
[9] = Volume of distribution at steady state in Sprague-Dawley rat at 10 mg/kg, iv; type: ADME, organism-based; design: dose 10 mg/kg, route intravenous; conditions: in vivo, read-out: Vdss

| SMILES | Cmax [1] | half-life [2] | MIC90 (Streptococcus pneumoniae) | PD50 (Staphylococcus aureus [3]) | MIC90 (Staphylococcus aureus [4]) | IC50 (Escherichia coli) | MIC90 (Enterococcus faecalis) | MIC (Moraxella catarrhalis) | MIC90 (Enterococcus faecium) | AUC [5] | clearance [6] | bioavailability [7] | IC50 [8] | MIC (Haemophilus influenzae) | Vd [9] | MIC (Streptococcus pneumoniae) | MIC (Staphylococcus aureus [4]) | MIC (Enterococcus faecalis) | MIC (Enterococcus faecium) |
| --- | --- | --- | --- | --- | --- | --- | --- | --- | --- | --- | --- | --- | --- | --- | --- | --- | --- | --- | --- |
| NC(=O)[C@H]1CN(c2ccc(C3CCS(=O)(=O)CC3)c(F)c2)C(=O)O1 | 1880 ng/mL | 1.58 h | 2 µg/mL (≈ 5.61 µM) | 2.1 mg/kg | 2 µg/mL (≈ 5.61 µM) | 5.89 µM | 2 µg/mL (≈ 5.61 µM) | > 8 µg/mL | 4 µg/mL (≈ 11.2 µM) | 8620 ng·h/mL | 12.9 mL/min/kg | 40% | 105 µM | > 8 µg/mL | 1.11 L/kg | – | – | – | – |
| NC(=O)[C@H]1CN(c2cc(F)c(N3CCOCC3)c(F)c2)C(=O)O1 | – | – | 4 µg/mL (≈ 12.2 µM) | 6.7 mg/kg | 4 µg/mL (≈ 12.2 µM) | 17 µM | 8 µg/mL (≈ 24.4 µM) | > 8 µg/mL | 8 µg/mL (≈ 24.4 µM) | – | – | – | 63 µM | > 8 µg/mL | – | – | – | – | – |
| NC(=O)[C@H]1CN(c2cc(F)c(C3CCS(=O)(=O)CC3)c(F)c2)C(=O)O1 | – | – | – | 15 mg/kg | – | 6.28 µM | – | > 8 µg/mL | – | – | – | – | 293 µM | > 8 µg/mL | – | 4 µg/mL (≈ 10.7 µM) | 4 µg/mL (≈ 10.7 µM) | 4 µg/mL (≈ 10.7 µM) | 8 µg/mL (≈ 21.4 µM) |
| NC(=O)[C@H]1CN(c2ccc(N3CCOCC3)c(F)c2)C(=O)O1 | – | – | – | 8.22 mg/kg | – | 23 µM | – | > 8 µg/mL | – | – | – | – | 146 µM | > 8 µg/mL | – | 4 µg/mL (≈ 12.9 µM) | 4 µg/mL (≈ 12.9 µM) | 32 µg/mL (≈ 103 µM) | 32 µg/mL (≈ 103 µM) |
